Compound activity deposited in PubChem by several laboratories.
HTR2A ag: agonists of mouse serotonin 5-HT2A receptor (HTR2A) | P35363 | CHO-K1 mHTR2A beta-arrestin complementation, luminescence; percent of 30 µM serotonin response | activation, % at 7.6 µM | 0.66% of 360,000 active | AID 624169;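 active = activation above a run cutoff, the mean activation of all tested compounds plus 3 SD, cut at about 14% in these data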;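 note: 0% = plate median of compound wells and 100% = 30 µM serotonin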
Target sequence (P35363 whole entry, looked up): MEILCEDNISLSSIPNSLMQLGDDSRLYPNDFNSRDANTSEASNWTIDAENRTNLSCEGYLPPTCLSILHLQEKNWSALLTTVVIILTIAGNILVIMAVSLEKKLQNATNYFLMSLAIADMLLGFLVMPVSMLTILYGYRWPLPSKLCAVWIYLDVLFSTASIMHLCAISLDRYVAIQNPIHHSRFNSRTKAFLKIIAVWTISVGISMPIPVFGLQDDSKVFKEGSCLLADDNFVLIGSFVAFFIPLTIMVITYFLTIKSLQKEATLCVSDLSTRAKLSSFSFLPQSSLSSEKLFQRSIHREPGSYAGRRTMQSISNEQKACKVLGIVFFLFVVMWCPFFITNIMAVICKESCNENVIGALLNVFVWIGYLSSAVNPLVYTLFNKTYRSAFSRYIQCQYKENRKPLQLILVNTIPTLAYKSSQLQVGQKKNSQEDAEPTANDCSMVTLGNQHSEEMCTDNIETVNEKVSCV
VIM-2 inhibitor: blocks Pseudomonas aeruginosa VIM-2 metallo-beta-lactamase. purified VIM-2, nitrocefin hydrolysis, epi-absorbance fluorescence. inhibition, % at 5.6 µM. 0.89% of 290,000 active. AID 1527;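 active = inhibition above the mean of all tested compounds plus 3 SD, cutoff set per screening run, cut at about 7.5% in these data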;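 note: red hydrolysis product quenches plate fluorescence so inhibitors raise well fluorescence; 0% = enzyme with DMSO and 100% = DMSO without enzyme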
IMP-1 inh-1: blocks Pseudomonas aeruginosa IMP-1 metallo-beta-lactamase. purified IMP-1, nitrocefin hydrolysis, epi-absorbance fluorescence. inhibition, % at 5.6 µM. 0.45% of 290,000 active. AID 1556;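 active = inhibition above the mean plus 3 SD of all compounds in the same screening run, cut at about 4.5% in these data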;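 note: 0% = IMP-1 with DMSO and 100% = DMSO wells lacking enzyme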
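Test system: recombinant IMP-1 enzyme, purified / Medium: HEPES buffer pH 7.1 with ZnSO4 and Brij 35 / Doses: single dose, 5.6 µM / Times: 25 °C, 15 min preincubation, 25 min reaction / Detection: Epi-absorbance via hydrolysed-nitrocefin quenching of white-plate fluorescence, 480/530 nm, EDTA stop / Evaluation: percent inhibition from optical density relative to buffer-blank wells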
dFosB act: activators of mouse delta FosB homodimer. 0.99% of 340,000 active. purified delta FosB, TAMRA-CDK5 oligo fluorescence polarization; percent of positive-control signal above neutral wells. activation, % at 25 µM. P13346;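 active = mean activation above about 17%, with every replicate also reaching it, limit read from the data, passing the limit was not always enough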
IMP-1 inh-2: blocks IMP-1 metallo-beta-lactamase in VIM-2 selectivity screen | shares compounds with VIM-2 inhibitor | purified IMP-1, nitrocefin hydrolysis, epi-absorbance fluorescence | inhibition, % at 5.6 µM | 1,300 tested, under 10 active | AID 1856; call rule not given here;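 note: 0% = enzyme with vehicle and 100% = vehicle without enzyme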
VIM-2 FRET ctr: inhibits VIM-2 in FRET assay to exclude epi-absorbance artifacts. shares compounds with VIM-2 inhibitor. purified VIM-2, CCF2 FRET substrate hydrolysis. inhibition, % at 5.6 µM. 23% of 1,300 active. AID 1857;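 active = inhibition above the mean of all tested compounds plus 3 SD, cut at about 19% in these data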;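 note: 0% = VIM-2 plus DMSO and 100% = no enzyme wells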
TEM-1 inh: blocks E. coli TEM-1 beta-lactamase in VIM-2 selectivity screen | 3% of 1,300 active | Purified TEM-1, nitrocefin hydrolysis, epi-absorbance fluorescence | AID 1866 | shares compounds with VIM-2 inhibitor | inhibition, % at 5.6 µM;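 active = inhibition above that campaign's mean inhibition plus 3 SD, cut at about 0.46% in these data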;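 note: 0% = TEM-1 with DMSO and 100% = TEM-1 with 100 µM potassium clavulanate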
VIM-2 confirm 2: confirmation of P. aeruginosa VIM-2 metallo-beta-lactamase inhibitors; inhibition, % at 5.6 µM; shares compounds with VIM-2 inhibitor; purified VIM-2, nitrocefin hydrolysis, epi-absorbance; AID 2187; 96% of 1,300 active;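 active = inhibition of the VIM-2 beta-lactamase enzyme above about 11% from the earlier first-round screen, limit read from the data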;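 note: 0% = VIM-2 with DMSO and 100% = buffer wells without enzyme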
Numbers without * were called inactive; x = not tested or not shown. Compounds with a hit are over-represented: about 2.5% of the library has one in this group of screens.

SMILES	HTR2A ag	VIM-2 inhibitor	IMP-1 inh-1	dFosB act	IMP-1 inh-2	VIM-2 FRET ctr	TEM-1 inh	VIM-2 confirm 2
O=C(Nc1ccccc1Cl)N1CCN(c2ccc3nnc(-c4ccccc4)n3n2)CC1	0	16*	1	-29	0	8	-1	24*
Cc1ccc(Cl)cc1NC(=O)c1cc(S(=O)(=O)N2CCOCC2)cn1C	12	-2	-6	-12	x	x	x	x
CC(C)N1CCc2c(sc(NC(=O)c3cc(-c4cccs4)nc4ccccc34)c2C(N)=O)C1	5	20*	-2	-1	-2	13	-4	46*
Cc1ccc(C2/C(=C(\O)c3ccc4c(c3)OCCO4)C(=O)C(=O)N2Cc2cccnc2)cc1 (stereo not drawn)	-3	-5	-1	-7	x	x	x	x
Cn1c(C(=O)NC2CCCC2)cc2c(=O)n(C)c3ccccc3c21	6	18*	-1	-23	-3	-3	-6	21*
Cc1ccc(NC(=O)Cn2nnc(C(=O)NCc3ccc4c(c3)OCO4)c2N)cc1	5	-5	0	-4	x	x	x	x
O=C(NC(=S)NCC1CCCO1)c1ccccc1Br (stereo not drawn)	-1	28*	-1	3	-3	52*	-4	36*
CCc1nc2ccccc2n1CC(O)COCC1CC=CCC1 (stereo not drawn)	-1	-2	-2	-13	x	x	x	x
COc1ccc(-c2cc(C(F)(F)F)n3nc(C(=O)N4CCN5CCCC5C4)cc3n2)cc1OC (stereo not drawn)	-6	26*	-1	-13	-3	0	-6	40*
COc1ccc(CN=C2NC(=O)CC(C(=O)Nc3cc(C)cc(C)c3)S2)cc1 (stereo not drawn)	3	-2	-1	-3	x	x	x	x
O=c1c(-c2n[nH]c(=S)n2-c2ccccc2)cccn1Cc1cccc(Cl)c1	3	25*	-4	-5	-3	48*	-9	31*
COc1ccccc1C(=O)NC(CCSC)C(=O)NCCCn1nc(C)cc1C (stereo not drawn)	-6	x	x	-13	x	x	x	x
CCCc1cc(=O)oc2c(C)c(OCC(=O)NCCCn3ccnc3)ccc12	0	16*	-1	-19	-2	-12	-5	27*
OC(CON=C1c2ccccc2-c2ccccc21)CN1CCNCC1 (stereo not drawn)	10	30*	-1	-20	-3	-4	-7	45*
O=C(O)c1ccc(CN2C[C@@H](CO)O[C@@H](n3cnc4c(NCc5ccc(F)cc5)ncnc43)C2)cc1	-3	x	x	x	x	x	x	x
O=c1[nH]c2cc3c(cc2cc1C(c1nnnn1Cc1ccccc1)N1CCCc2ccccc21)OCO3 (stereo not drawn)	x	-4	-8	x	x	x	x	x
CCCc1cc(=O)oc2cc(OCC(=O)NCCCn3ccnc3)c(Cl)cc12	-1	19*	-3	-5	-3	-4	-6	30*
CN(C)CCNC(=O)c1ccc(-c2nn(C)c(=O)c3ccccc23)cc1	-1	32*	-3	-20	-3	-1	-5	50*
NC1=C(Cl)C(=O)c2ccc(S(N)(=O)=O)cc2C1=O	6	x	x	-17	x	x	x	x
CC(=O)c1ccc(Nc2nc(-c3cccnc3)cs2)cc1	-6	14*	-3	0	-3	-4	-7	15*
Cc1noc(C)c1NC(=O)N(C)C[C@@H]1OCc2cnnn2CCCC(=O)N([C@H](C)CO)C[C@@H]1C	-1	x	x	x	x	x	x	x
Cn1cnnc1Sc1cc(N2CCN(S(=O)(=O)c3ccc(Cl)c(Cl)c3)CC2)ccc1[N+](=O)[O-]	-2	0	0	-4	x	x	x	x
CN1CCN(C(=O)c2ccc(-c3nn(C)c(=O)c4ccccc34)cc2)CC1	0	70*	-4	-10	-1	-8	1.5*	79*
C[C@@H]1CN([C@H](C)CO)C(=O)CCCn2nncc2CO[C@H]1CN(C)C(=O)Nc1cccc2ccccc12	0	x	x	x	x	x	x	x
CN(C)N1C(N)=C(C#N)C(c2ccc3c(c2)OCO3)C2=C1CC(C)(C)CC2=O (stereo not drawn)	-1	-1	-1	1	x	x	x	x
SMILES	HTR2A ag	VIM-2 inhibitor	IMP-1 inh-1	dFosB act	IMP-1 inh-2	VIM-2 FRET ctr	TEM-1 inh	VIM-2 confirm 2
Cc1c(CCC(=O)NCCCn2ccnc2)c(=O)oc2cc3oc4c(c3cc12)CCCC4	-1	6	-1	-1	x	x	x	x
O=C(CCc1nnc2ccc(NCc3ccccc3Cl)nn12)NC1CCCCC1	1	-2	-4	-4	x	x	x	x
COC(=O)c1ccc(CNC(=O)COC(=O)c2ccc(N(C)C)cc2)cc1	1	-2	-2	-3	x	x	x	x
S=c1[nH]nc(C2CC2)n1Cc1ccccc1	0	47*	-4	6	-3	75*	-7	61*
COc1ccccc1CNC(=O)CN(C)CC(=O)Nc1ccc(F)c(F)c1F	1	x	x	-3	x	x	x	x
O=C(CP(=O)(c1ccccc1)c1ccccc1)Nc1nc2ccc(Cl)cc2s1	-5	-2	-3	-2	x	x	x	x
Cn1c(N)c(C(=O)c2cc(-c3ccccn3)nc3ccccc23)c(=O)[nH]c1=O	-5	38*	-15	-16	-6	-14	-7	42*
CCSc1ccc2nnc(-c3cccc(F)c3)n2n1	4	12*	-2	-32	-3	-9	-6	23*
Oc1ccc(C=NC2CCCCC2)cc1	5	-1	-2	-5	x	x	x	x
O=C1NC[C@H](CCCCN2C[C@@H](Cc3ccccc3)N(Cc3ccccc3)C(=O)C2=O)N(CCC2CCCCC2)C1=O	-5	x	x	x	x	x	x	x
Cc1ccc(C)c(NC(=O)CN(C)C(=O)C2COc3ccccc3O2)c1 (stereo not drawn)	5	x	x	-14	x	x	x	x
